Rows were chosen to be rich in hits. Some 3.3% of all compounds tested hit in one or more screens of this group.
M18AAP inhibitor – PfM18AAP enzyme inhibition; recombinant PfM18AAP, H-Glu-NHMec fluorogenic cleavage; inhibition, % at 7.35 µM; actives 1.2% (n = 290,000);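 active = inhibition above the campaign mean inhibition over all tested compounds plus 3 SD, cut at about 28% in these data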;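 also: 0% = plate median of test compound wells and 100% = 2 mM ZnCl2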
HGIII-sPLA2 inh – Blocks human group III sPLA2 activity; Q9NZ20; QFRET BODIPY PC-A2 liposome hydrolysis, fluorescence; inhibition, % at 12.2 µM; actives 0.56% (n = 370,000);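 active = inhibition above mean plus 3 SD of compounds lying within the high and low control bounds, cut at about 19% in these data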;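 also: 0% = median of test compound wells and 100% = no enzyme DMSO wells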
CendR NRP1 mod – NRP-1/CendR interaction modulation; inhibition, % at 25 µM; actives 0.85% (n = 360,000); O14786; FAM-RPARPAR peptide binding to NRP-1, fluorescence polarization;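 active = inhibition or corrected inhibition above about 18%, plus a signal ratio from 0.5 to 1.5, limit read from the data, passing the limit was not always enough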
HTR2A ag – agonists of mouse serotonin 5-HT2A receptor (HTR2A); P35363; CHO-K1 mHTR2A beta-arrestin complementation, luminescence; percent of 30 µM serotonin response; activation, % at 7.6 µM; actives 0.66% (n = 360,000);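 active = activation above a run cutoff, the mean activation of all tested compounds plus 3 SD, cut at about 14% in these data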;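 also: 0% = plate median of compound wells and 100% = 30 µM serotonin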
Target sequence (P35363 whole entry, looked up): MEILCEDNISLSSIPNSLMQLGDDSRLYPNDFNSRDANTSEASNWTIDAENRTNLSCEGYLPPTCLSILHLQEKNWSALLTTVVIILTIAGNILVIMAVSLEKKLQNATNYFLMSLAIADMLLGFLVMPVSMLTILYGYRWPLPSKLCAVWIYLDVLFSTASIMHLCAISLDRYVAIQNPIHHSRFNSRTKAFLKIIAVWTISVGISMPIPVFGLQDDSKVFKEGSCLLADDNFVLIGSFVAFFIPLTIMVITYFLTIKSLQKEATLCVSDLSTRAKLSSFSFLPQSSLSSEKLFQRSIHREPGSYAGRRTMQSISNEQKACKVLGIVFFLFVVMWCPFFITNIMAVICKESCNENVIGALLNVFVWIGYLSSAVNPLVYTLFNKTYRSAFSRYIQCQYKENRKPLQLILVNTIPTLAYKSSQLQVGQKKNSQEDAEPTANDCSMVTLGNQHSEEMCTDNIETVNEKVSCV
Arrestin-AP2 inh – inhibitors of human beta-arrestin and AP2 interaction. FITC-arrestin peptide / GST-AP2 beads, flow cytometry; AP2 beta2 appendage carries R879A mutation. inhibition, % at 10 µM. actives 0.31% (n = 340,000). AID 504490;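 active = inhibition above a set limit, near 3 SD of compounds lacking own fluorescence, cut at about 54% in these data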;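 also: plate controls were DMSO wells for no effect and 5 µM unlabelled arrestin peptide for full effect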
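Measured by: flow cytometry, FL1 (488/535 nm); Material: AP2 appendage R879A on GSH beads; Evaluation: percent response; Timing: pre-incubation 12 min, peptide binding 1 h, room temperature; Also added: 50 nM FITC-arrestin peptide; Medium: PBS with 0.05% Tween 20 and 0.1% BSA.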
Lipid droplet – modulators of hepatic lipid droplet formation. AML12 mouse hepatocytes, oleate lipid droplets, BODIPY imaging. inhibition, % at 6.5 µM. actives 0.4% (n = 240,000);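 active = lipid droplet intensity inhibited by at least 50%, with more than 500 cells counted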
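Test system: AML12 mouse liver cells; schedule: overnight exposure; technique: high-content imaging of BODIPY-stained droplets and DAPI nuclei; read-out: % inhibition of corrected integrated BODIPY droplet signal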
OPRM1 ag – counter-screen for mouse HTR2A agonists: human mu opioid receptor agonists; activation, % at 9.3 µM; actives 5.3% (n = 2,300); shares compounds with HTR2A ag; U2OS OPRM1 beta-arrestin PathHunter, luminescence; DMSO 0%, DAMGO 9.3 µM 100%;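 active = mean activation above the mean of DMSO-only wells plus 3 SD, cut at about 0.5% in these data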
HTR2A ag conf – confirmation of mouse HTR2A serotonin receptor agonists; shares compounds with HTR2A ag; CHO-K1 PathHunter beta-arrestin recruitment, luminescence; DMSO 0%, 30 µM serotonin 100%; activation, % at 7.6 µM; actives 19% (n = 2,300); AID 624381;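 active = mean activation across triplicates above the hit threshold derived in the original primary screen, cut at about 15% in these data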
* marks the source's active call; other numbers are inactive results; x = no result shown.

SMILES | M18AAP inhibitor | HGIII-sPLA2 inh | CendR NRP1 mod | HTR2A ag | Arrestin-AP2 inh | Lipid droplet | OPRM1 ag | HTR2A ag conf
NNC(=O)c1cc(-c2cccs2)nc2ccccc12 | 4.6 | -6.3 | -6.1 | -9.3 | -2.5 | 14.1 | x | x
CC(C)(C)c1ccc(CC(=O)N2CCC2(C)C(=O)NS(=O)(=O)c2cccc(OC(F)F)c2)cc1 (configuration not stated) | x | -18.7 | 4.0 | 16.3* | x | x | 0.2 | 4.0
O=C(NCC1CCCCC1)C1(CC2CC(c3ccc(Cl)cc3)=NO2)CCNCC1 (configuration not stated) | 0.4 | -3.5 | -5.4 | -4.3 | 2.9 | 1.2 | x | x
CC(C)C(=O)N[C@H]1[C@H](O)CCC[C@@]12C(=O)N(Cc1ccccc1)c1ccccc12 | x | 6.4 | x | x | x | x | x | x
C=CCN=C1NC(c2ccccc2C(F)(F)F)C(C(=O)OC)=C(C)N1Cc1ccc(C(F)(F)F)cc1 (configuration not stated) | x | -7.9 | x | x | x | x | x | x
CCN(CC)S(=O)(=O)c1ccc(OC)c(NC(=O)c2ccc([N+](=O)[O-])cc2)c1 | -1.8 | 4.7 | -15.1 | -3.7 | 35.2 | -4.0 | x | x
CCOC(=O)CC[C@H]1CC[C@]2(CCCN(C(=O)c3ccccc3)C2)O1 | x | -0.4 | x | x | x | x | x | x
O=C(NC1(C(F)(F)F)NC(=O)N(c2ccc(F)cc2)C1=O)c1cccs1 (configuration not stated) | -0.8 | 0.9 | 10.2 | 18.2* | -1.8 | -3.1 | -0.4 | -4.2
O=C(Nc1nnc(SCC(=O)N2CCCc3ccccc32)s1)c1ccccc1 | -0.6 | 2.8 | 5.2 | 1.5 | 4.6 | 7.7 | x | x
O=C(NS(=O)(=O)c1ccc(Cl)cc1)c1ccccc1 | -1.3 | -1.7 | 7.9 | 14.7* | 5.5 | -12.6 | -0.4 | -0.3
COC(=O)C1=C(C)NC(=O)NC1c1ccc(-c2ccc(Cl)cc2)o1 (configuration not stated) | 4.8 | -8.6 | -17.9 | -1.0 | 12.2 | -42.9 | x | x
COC(=O)c1cc(OC)c(OC)cc1NC(=O)CSCc1c(C)noc1C | x | 4.2 | -4.6 | 15.8* | -4.8 | x | -0.6 | 3.2
CCCS(=O)(=O)NC(=O)C1(C)CCN(C(=O)c2cc(F)cc(F)c2)C1 (configuration not stated) | x | 5.4 | 5.3 | 14.7* | x | x | -0.7 | -6.5
CC(=O)Nc1ccc(S(=O)(=O)N(CC(=O)NCC2CCCO2)Cc2ccccc2Cl)cc1 (configuration not stated) | x | -6.4 | -2.9 | 3.8 | x | x | x | x
O=c1c2[nH]c3ccc(F)cc3c2ncn1CC1CCCO1 (configuration not stated) | -5.5 | x | -10.9 | 1.9 | -9.7 | x | x | x
CSc1ccc(CN2CCC2(C)C(=O)NCc2ccc3c(c2)OCO3)cc1 (configuration not stated) | x | 5.1 | 2.2 | -7.3 | x | x | x | x
COc1ccc(N2CCN(C(=O)c3ccc(OCc4c(C)noc4C)c(OC)c3)CC2)cc1 | -12.7 | 6.9 | 8.1 | 5.7 | 26.1 | x | x | x
COC(=O)CSc1ccc(S(=O)(=O)N2CCC(C)CC2)cc1[N+](=O)[O-] | 5.0 | -2.9 | 4.4 | 16.8* | -3.8 | -6.3 | -0.4 | -4.3
O=C(Cn1ccc(NC(=O)OCc2ccccc2)nc1=O)NCc1ccc2c(c1)OCO2 | x | -2.6 | 0.0 | 6.2 | 5.5 | x | x | x
CCn1c(SCC(=O)Nc2ccc(OC)c(OC)c2)nc2c(c1=O)SCC2 | -2.5 | 12.8 | 6.3 | 17.2* | 3.1 | -6.6 | -0.7 | -3.6
COc1ccccc1/C=C/C(=O)N1CCN(S(=O)(=O)c2cc(C)ccc2C)CC1 | x | -17.0 | -11.8 | -7.2 | 4.3 | x | x | x
COc1cc2c(c(OC)c1OC)-c1ccc(OC)c(=O)cc1C(NC(C)=O)CC2 (configuration not stated) | -1.0 | 3.4 | 7.4 | 8.6 | -14.9 | -202.9 | x | x
O=C(Nc1ccccc1)N1CCN(c2nc3ccccc3s2)CC1 | 2.1 | 3.4 | -3.5 | 27.4* | 1.6 | -5.4 | -0.5 | -0.5
COc1ccc(C(=O)NCc2ccc3c(c2)cc(C)n3C)cc1 | 12.5 | 11.7 | 13.1 | 10.7 | 19.1 | 4.1 | x | x
CCC(OC(=O)c1nsc(Cl)c1Cl)C(=O)NCc1cccs1 (configuration not stated) | 2.9 | -2.3 | 12.8 | 26.9* | -4.2 | 16.6 | -0.6 | -2.6
SMILES | M18AAP inhibitor | HGIII-sPLA2 inh | CendR NRP1 mod | HTR2A ag | Arrestin-AP2 inh | Lipid droplet | OPRM1 ag | HTR2A ag conf
CN(C)Cc1c(C(C)(C)O)[nH]c2ccc(C(F)(F)F)cc12 | x | 6.3 | 2.4 | 23.1* | -0.1 | x | -0.6 | 19.8*
O=C(c1ccco1)N1CCN(c2c(-c3ccccc3)c3cc(Cl)ccc3[nH]c2=O)CC1 | 1.3 | -10.2 | 2.0 | 52.4* | -4.1 | -0.4 | 1.3* | 23.6*
CC(=O)NC1(C(Cl)(Cl)Cl)Oc2ccccc2O1 | -6.7 | 6.6 | 1.4 | 0.4 | 9.5 | x | x | x
Nc1c(/C=C2/C=CC(=O)C(O)=C2)c(=O)nc2sc(CC(=O)N3CCOCC3)nn12 | x | -2.0 | -65.9 | 3.2 | 29.8 | x | x | x
CCC(C)Oc1nc2c(c(=O)n(C)c(=O)n2C)n1C (configuration not stated) | -0.8 | 7.0 | -7.2 | 17.1* | 6.4 | 4.5 | -0.6 | -2.4
Nc1nnc(SCCOc2ccccc2)s1 | -9.3 | 2.3 | 1.9 | -1.6 | 6.0 | -16.8 | x | x
CN(C)C(=O)c1ccc(NC(=O)COC(=O)C2=COCCO2)cc1 | x | 15.5 | -0.1 | 18.1* | 1.8 | x | -0.6 | -3.6
C=CCOC(=O)COc1ccc2c3c(c(=O)oc2c1)CCCC3 | x | 0.5 | -3.9 | 15.5* | x | x | -0.5 | -3.3
CCn1c(-c2ccc3ncccc3c2)n[nH]c1=S | 9.3 | 7.4 | -2.2 | 1.7 | 4.0 | x | x | x
COc1c2c(cc3ccc(=O)oc13)CCO2 | -3.9 | -0.2 | -9.0 | 21.2* | 14.2 | 9.8 | -0.5 | -1.5
CSc1cccc(NC(=S)N(CCCN2CCCC2)Cc2cccs2)c1 | -1.4 | 7.2 | 4.7 | 42.9* | 20.2 | -1.8 | -0.6 | 15.1*
CC(C)(C)OC(=O)N1CCc2onc(-c3ccc(Cl)cc3)c2C1=O | x | -0.9 | -10.7 | -2.2 | x | x | x | x
CCCn1c(SCC(=O)NCCc2ccc(Cl)cc2Cl)n[nH]c1=O | -5.1 | -1.8 | 1.4 | 15.9* | -1.7 | x | -0.3 | -0.1
Cn1nc(C2CC2)cc1NC(=O)C1(C)CCN1C(=O)Cc1ccc(-c2ccccc2)cc1 (configuration not stated) | x | -11.3 | -3.4 | 4.3 | x | x | x | x

Bioassay records from PubChem.
